Data: paper PMC6543826 (Bioorganic chemistry, 2018)
“And” between values parts separate entries of the source, which are not always exact repeats. Identical values can stand only once. Like-named read-outs stand apart in the source and are kept apart here.

Experiments:
[1] = system: SW-620; experiment: cells; assay type: cell-based; conditions: SW-620, 10^−5 M, 48 h
[2] = system: NCI-H522; experiment: cells; assay type: cell-based; conditions: NCI-H522, 10^−5 M, 48 h
[3] = molecular target: ERK1 (Homo sapiens, UniProt P27361); experiment: in vitro radioactive kinase assay, Ets-1 phosphorylation by ERK1; assay type: biochemical
Method in brief: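 Radiometric assay at 28–30 °C in 25 mM HEPES pH 7.5, 50 mM KCl, 0.1 mM EDTA/EGTA, 2 mM DTT, 11 mM MgCl2, 10 μg mL−1 BSA and 5% DMSO (final). 2 nM activated ERK1 was used with 10 μM His-Ets-1 (1–138). Reactions were started with [γ-32P]ATP (10 or 100 μM). IC50 came from fitting rate versus inhibitor concentration to a hyperbolic decay equation.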

[4] = system: LOX IMVI; experiment: cells; assay type: cell-based; conditions: 10^−5 M, 48 h
[5] = system: PC-3; experiment: cells; assay type: cell-based; conditions: PC-3, 10^−5 M, 48 h
[6] = system: HOP-62; experiment: cells; assay type: cell-based; conditions: HOP-62, 10^−5 M, 48 h
[7] = system: HOP-92; experiment: cells; assay type: cell-based; conditions: HOP-92, 10^−5 M, 48 h
[8] = system: NCI-H322M; experiment: cells; assay type: cell-based; conditions: 10^−5 M, 48 h
[9] = system: DU-145; experiment: cells; assay type: cell-based; conditions: DU-145, 10^−5 M, 48 h
[10] = system: OVCAR-4; experiment: cells; assay type: cell-based; conditions: OVCAR-4, 10^−5 M, 48 h
[11] = system: SF-268; experiment: cells; assay type: cell-based; conditions: SF-268, 10^−5 M, 48 h
[12] = system: U251; experiment: cells; assay type: cell-based; conditions: U251, 10^−5 M, 48 h
[13] = system: T-47D; experiment: cells; assay type: cell-based; conditions: T-47D, 10^−5 M, 48 h
[14] = system: OVCAR-8; experiment: cells; assay type: cell-based; conditions: OVCAR-8, 10^−5 M, 48 h
[15] = system: NCI-60 panel of tumor cell lines; conditions: for Average G%: average over tested NCI-60 cell lines, 10^−5 M (10 μM), 48 h
[16] = system: HT29; experiment: cells; assay type: cell-based; conditions: HT29, 10^−5 M, 48 h
[17] = system: HL-60 (TB); experiment: cells; assay type: cell-based; conditions: HL-60(TB), 10^−5 M, 48 h
[18] = system: SK-MEL-2; experiment: cells; assay type: cell-based; conditions: SK-MEL-2, 10^−5 M, 48 h
[19] = system: HCT-116; experiment: cells; assay type: cell-based; conditions: HCT-116, 10^−5 M, 48 h

Chain of ERK1 (P27361 whole entry, species assumed): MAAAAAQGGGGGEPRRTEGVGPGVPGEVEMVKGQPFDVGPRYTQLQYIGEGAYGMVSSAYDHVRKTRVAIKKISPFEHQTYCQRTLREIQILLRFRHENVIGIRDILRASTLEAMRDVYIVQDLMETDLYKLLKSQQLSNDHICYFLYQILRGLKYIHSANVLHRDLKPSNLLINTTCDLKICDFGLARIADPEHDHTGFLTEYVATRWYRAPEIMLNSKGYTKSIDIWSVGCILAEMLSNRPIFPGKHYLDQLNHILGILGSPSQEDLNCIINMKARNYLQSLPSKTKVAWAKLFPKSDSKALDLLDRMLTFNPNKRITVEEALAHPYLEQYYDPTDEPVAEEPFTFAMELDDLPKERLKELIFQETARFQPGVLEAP

| SMILES | Growth percent (G%) [1] | Growth percent (G%) [2] | Growth percent (G%) [4] | Growth percent (G%) [5] | Growth percent (G%) [6] | Growth percent (G%) [7] | Growth percent (G%) [8] | Growth percent (G%) [9] | Growth percent (G%) [10] | Growth percent (G%) [11] | Growth percent (G%) [12] | Growth percent (G%) [13] | Growth percent (G%) [14] | Average G% [15] | Growth percent (G%) [16] | Growth percent (G%) [17] | Growth percent (G%) [18] | Growth percent (G%) [19] | other results |
| --- | --- | --- | --- | --- | --- | --- | --- | --- | --- | --- | --- | --- | --- | --- | --- | --- | --- | --- | --- |
| O=C1c2ccccc2C(=O)c2c1oc1c2c(=O)[nH]c2ccccc21 [3a, Naphtho[2′,3′:4,5]furo[3,2-c]quinoline-6,7,12(5H)-trione] | 89.23% | 54.81% | 56.12% | 65.49% | 118.63% | 71.42% | 89.28% | 82.02% | −5.49% | 91.30% | 79.04% | 22.52% | 35.61% | 68% and 68.19% | 102.52% | 2.26% | 76.92% | 55.46% | IC50 ([3]; ERK1 IC50, 100 μM ATP, 10 μM Ets-1): 9.12 ± 1.1 µM; IC50 ([3]; IC50 towards inhibiting ERK, ERK isoform not given): ~9 µM; NCI Cytotoxicity Screening Average G% ([15]; Table 4, 10 μM one-dose screen): 68% |
| Cn1c(=O)c2c(=O)c3c4c(oc3oc2c2ccccc21)C(=O)c1ccccc1C4=O [5a, 5-Methyl-5H-naphthalen[2″,3″:4′,5′]furo[3′,2′:4′,5,6]pyrano [3,2-c]quinoline-6,7,8,13-tetraone] | 103.1% | 78.37% | 95.89% | 79.23% | 80.81% | 99.17% | 91.04% | 81.38% | 97.38% | 101.09% | 104.35% | 83.56% | 100.1% | 95.45% | 96.96% | 104.29% | 86.85% | 99.77% | IC50 ([3]; read-out: ERK1 IC50, 100 μM ATP, 10 μM Ets-1): 95 ± 10.9 µM; IC50 ([3]; read-out: IC50 towards inhibiting ERK, ERK isoform not given): ≥ 100 µM |
